Measured values reported in ChEMBL document CHEMBL4334447, “Discovery of 4-Aminoquinoline-3-carboxamide Derivatives as Potent Reversible Bruton's Tyrosine Kinase Inhibitors for the Treatment of Rheumatoid Arthritis” (J Med Chem, 2019).
Converted amounts (≈) assume the structure as drawn.

How the values were obtained:
[1] = Toxicity in complete freund's adjuvant-induced DBA/1 mouse arthritis model assessed as effect on appetite at 0.2 mg/kg, po qd administered starting from 29 day post-CFA challenge and measured on day 29, 33, 36, 40 and 43; type: organism-based; conditions: in vivo, 696 h
Outline: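 CIA in male DBA/1 mice: intradermal bovine type II collagen in CFA on day 0, collagen II in IFA boost on day 20. Randomized on day 29 and given oral doses once daily (n=6 per group) alongside vehicle and naive groups. Body weights recorded over the study days.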

[2] = Kinetic aqueous solubility of the compound in pH 7.4 phosphate buffered saline incubated for 24 hrs under shaking condition by HPLC analysis; type: physicochemical; conditions: read-out: Kinetic_solubility
Outline: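 Dry powder shaken 24 h at 25 °C in 0.1 M phosphate buffer, pH 7.4, then filtered through a 0.45 µm membrane. Concentration determined by HPLC against a standard of the compound in DMSO. Mean of three separate assays in triplicate.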

[3] = biological target: Tyrosine-protein kinase BTK (Homo sapiens, UniProt Q06187); assay: Reversible inhibition of FAM-labeled peptide binding to full-length human N-terminal GST-tagged BTK (2 to 659 residues) expressed in baculovirus infected Sf21 insect cells at preincubated for 10 mins followed by FAM-labeled peptide addition and measured by off-chip mobility shift assay
Sequence of Tyrosine-protein kinase BTK (Q06187 whole entry, the tested form may be a part): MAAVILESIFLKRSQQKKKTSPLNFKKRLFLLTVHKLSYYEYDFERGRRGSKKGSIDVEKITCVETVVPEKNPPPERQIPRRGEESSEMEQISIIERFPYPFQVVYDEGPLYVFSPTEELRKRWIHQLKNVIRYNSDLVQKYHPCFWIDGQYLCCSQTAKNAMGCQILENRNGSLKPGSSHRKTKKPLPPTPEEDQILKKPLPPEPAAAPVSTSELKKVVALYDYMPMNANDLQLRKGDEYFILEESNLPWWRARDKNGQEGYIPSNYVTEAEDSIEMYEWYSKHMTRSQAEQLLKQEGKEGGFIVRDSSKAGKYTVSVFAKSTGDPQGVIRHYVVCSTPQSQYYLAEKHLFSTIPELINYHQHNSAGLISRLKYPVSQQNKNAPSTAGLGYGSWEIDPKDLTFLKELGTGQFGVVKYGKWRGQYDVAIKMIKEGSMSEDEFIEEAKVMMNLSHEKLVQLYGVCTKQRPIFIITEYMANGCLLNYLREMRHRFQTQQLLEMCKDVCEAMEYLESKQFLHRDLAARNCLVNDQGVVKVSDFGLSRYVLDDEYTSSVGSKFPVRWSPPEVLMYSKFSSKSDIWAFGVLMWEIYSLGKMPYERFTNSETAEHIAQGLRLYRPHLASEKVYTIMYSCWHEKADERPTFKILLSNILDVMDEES

Structure (SMILES) | Activity [1] | solubility kinetic at 24 h [2] [µg/mL] | IC50 [3] [nM]
C[C@@H]1C[C@H]2[C@@H]3CCC4=CC(=O)C=C[C@]4(C)[C@@]3(F)[C@@H](O)C[C@]2(C)[C@@]1(O)C(=O)CO [DEXAMETHASONE] | Toxic | – | –
Cc1cc2cn[nH]c2cc1-c1cccc2c(N)c(C(N)=O)cnc12 | – | 10.5 (≈ 33.1 µM) | 72.8
